# Experimental data as given in ChEMBL document CHEMBL3608281, “Synthesis and biological evaluation of novel 3,9-substituted β-carboline derivatives as anticancer agents” (Bioorg Med Chem Lett, 2015).
# How the values were obtained:
# [1] = Cytotoxicity against human H460 cells incubated for 48 hrs by MTT assay; format: functional, cell-based; details: NCI-H460, 48 h
# Method in brief: (§1)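 Human tumour lines (HL-60 leukemia, Hep3B liver, H460 lung, A498 renal, COLO205 colon, 2774 and SK-OV-3 ovarian) and normal Detroit 551 skin fibroblasts were exposed to a range of concentrations for 48 h. IC50 is the concentration giving 50% proliferation inhibition, as the mean of three independent determinations.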
# COLO 205 = experiment: Cytotoxicity against human COLO205 cells incubated for 48 hrs by MTT assay; format: functional, cell-based; details: COLO 205, 48 h; method in brief: as §1
# Detroit 551 = experiment: Cytotoxicity against human Detroit 551 cells incubated for 48 hrs by MTT assay; format: cell-based; details: Detroit 551, 48 h; method in brief: as §1
# SK-OV-3 = experiment: Cytotoxicity against human SKOV3 cells incubated for 48 hrs by MTT assay; format: functional, cell-based; details: SK-OV-3, 48 h; method in brief: as §1
# [2] = Cytotoxicity against human Hep3B cells incubated for 48 hrs by MTT assay; format: functional, cell-based, Hep 3B2; method in brief: as §1
# A498 = experiment: Cytotoxicity against human A498 cells incubated for 48 hrs by MTT assay; format: functional, cell-based; details: A498, 48 h
# [3] = Cytotoxicity against human 2774 cells incubated for 48 hrs by MTT assay; format: functional, cell-based; method in brief: as §1
# HL-60 = experiment: Cytotoxicity against human HL60 cells incubated for 48 hrs by MTT assay; format: functional, cell-based; details: HL-60, 48 h; method in brief: as §1
SMILES,IC50 [1] [µM],IC50 (COLO 205) [µM],IC50 (Detroit 551) [µM],IC50 (SK-OV-3) [µM],IC50 [2] [µM],IC50 (A498) [µM],IC50 [3] [µM],IC50 (HL-60) [µM]
CCOC(=O)c1cc2c3ccccc3n(Cc3ccccc3OC)c2cn1,> 100,> 100,> 100,> 100,8.9,41.3,> 100,3.9
O=C(O)c1cc2c3ccccc3n(Cc3ccc(Cl)cc3)c2cn1,15.1,26.5,–,–,1.2,9.9,–,3.9
CCOC(=O)c1cc2c3ccccc3n(Cc3ccccn3)c2cn1,> 100,38.7,> 100,–,> 100,46.3,–,> 100
O=C(O)C1Cc2c([nH]c3ccccc23)CN1 (centres undefined),> 50,> 50,–,–,–,> 50,–,–
O=C(O)c1cc2c3ccccc3n(Cc3ccc(F)cc3)c2cn1,–,33.5,–,27.7,–,7.6,23.5,–
CCOC(=O)c1cc2c3ccccc3n(Cc3ccccc3)c2cn1,> 100,> 100,50,3,> 100,48.2,26.8,> 100
